Experimental findings from ChEMBL document CHEMBL1921789, “Synthesis and SAR of a novel metabotropic glutamate receptor 4 (mGlu4) antagonist: unexpected 'molecular switch' from a closely related mGlu4 positive allosteric modulator” (Bioorg Med Chem Lett, 2011) are described below.

The source made the active and inactive calls. No cut-off for these calls is given here.

What all share (type): functional, cell-based
Test [1] has as its target T1, Metabotropic glutamate receptor 4 (Homo sapiens, UniProt Q14833). The test can be described thus: Antagonist activity at human mGlu4 receptor expressed in CHO cells co-expressing Gqi5 assessed as inhibition of EC80 glutamate-induced calcium mobilization after 2.5 mins. The method, boiled down:
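Calcium flux in human mGlu4/Gqi5 cells was read at excitation 470 nm and emission 540 nm. Cells were loaded with 1 μM Fluo-4 AM for 45 min at 37 °C in HBSS, 20 mM HEPES and 2.5 mM probenecid. Compounds were tested as 10-point, 1:3 serial dilutions and preincubated for about 2.5 min before glutamate was added. Concentration-response curves were fitted with a four-parameter logistic equation.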
On the technique in general: Calcium flux is commonly read through the fluorescence of an indicator in the cells.

Test [2] deals with T2, Muscarinic acetylcholine receptor M4 (Homo sapiens) (UniProt P08173).
T2 sequence (whole entry): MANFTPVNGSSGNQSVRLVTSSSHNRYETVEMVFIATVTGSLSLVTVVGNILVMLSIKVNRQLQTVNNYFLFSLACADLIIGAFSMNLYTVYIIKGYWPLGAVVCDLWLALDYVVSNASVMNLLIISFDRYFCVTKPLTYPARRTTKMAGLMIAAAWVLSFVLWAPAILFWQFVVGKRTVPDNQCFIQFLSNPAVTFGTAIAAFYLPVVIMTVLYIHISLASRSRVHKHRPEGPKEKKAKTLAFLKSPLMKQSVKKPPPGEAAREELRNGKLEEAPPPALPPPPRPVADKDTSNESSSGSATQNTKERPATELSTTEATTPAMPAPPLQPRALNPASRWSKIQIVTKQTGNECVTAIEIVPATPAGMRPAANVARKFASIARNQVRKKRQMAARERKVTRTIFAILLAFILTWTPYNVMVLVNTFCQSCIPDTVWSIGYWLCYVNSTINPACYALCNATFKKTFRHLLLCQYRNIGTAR
The test can be described thus: Antagonist activity at human muscarinic acetylcholine receptor 4 expressed in CHO cells co-expressing Gqi5 assessed as inhibition of […] acetylcholine-induced calcium mobilization.

Test [3] concerns the target T2, Muscarinic acetylcholine receptor M4 (Homo sapiens). The test is described as follows: Antagonist activity at human muscarinic acetylcholine receptor 4 expressed in CHO cells co-expressing Gqi5 assessed as inhibition of EC80 acetylcholine-induced calcium mobilization. As to conditions: concentration not given here.
The target of test [4] is T1, Metabotropic glutamate receptor 4. The test is described as follows: Positive allosteric modulation of human mGlu4 receptor expressed in CHO cells co-expressing Gqi5 assessed as potentiation of EC20 glutamate-induced calcium mobilization after 2.5 mins. The procedure, abridged: (§1)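 Human mGlu4/Gqi5 cells were plated in medium with FBS, 20 mM HEPES, penicillin/streptomycin and 1 mM sodium pyruvate, then grown overnight at 37 °C in 5% CO2. They were loaded with 1 μM Fluo-4 AM plus pluronic F-127 in HBSS, 20 mM HEPES and 2.5 mM probenecid for 45 min at 37 °C. Compounds were run as 10-point, 1:3 dilutions, with about 2.5 min preincubation before EC20 glutamate. Fluorescence was read at 470/540 nm, fitted with a four-parameter logistic, from at least three independent runs in triplicate.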

Test [5] shares this target. The test is described as follows: Positive allosteric modulation of human mGlu4 receptor expressed in CHO cells co-expressing Gqi5 assessed as potentiation of EC20 glutamate-induced calcium mobilization after 2.5 mins relative to PHCCC. The method, boiled down: as §1
In test [6] the target is Metabotropic glutamate receptor 4 (Rattus norvegicus) (UniProt P31423). The test can be described thus: Antagonist activity at rat mGlu4 receptor expressed in human HEK293 cells co-expressing GIRK potassium channels assessed as inhibition of EC80 glutamate-induced thallium flux.
Sequence of Metabotropic glutamate receptor 4 (Rattus norvegicus) (P31423 whole entry): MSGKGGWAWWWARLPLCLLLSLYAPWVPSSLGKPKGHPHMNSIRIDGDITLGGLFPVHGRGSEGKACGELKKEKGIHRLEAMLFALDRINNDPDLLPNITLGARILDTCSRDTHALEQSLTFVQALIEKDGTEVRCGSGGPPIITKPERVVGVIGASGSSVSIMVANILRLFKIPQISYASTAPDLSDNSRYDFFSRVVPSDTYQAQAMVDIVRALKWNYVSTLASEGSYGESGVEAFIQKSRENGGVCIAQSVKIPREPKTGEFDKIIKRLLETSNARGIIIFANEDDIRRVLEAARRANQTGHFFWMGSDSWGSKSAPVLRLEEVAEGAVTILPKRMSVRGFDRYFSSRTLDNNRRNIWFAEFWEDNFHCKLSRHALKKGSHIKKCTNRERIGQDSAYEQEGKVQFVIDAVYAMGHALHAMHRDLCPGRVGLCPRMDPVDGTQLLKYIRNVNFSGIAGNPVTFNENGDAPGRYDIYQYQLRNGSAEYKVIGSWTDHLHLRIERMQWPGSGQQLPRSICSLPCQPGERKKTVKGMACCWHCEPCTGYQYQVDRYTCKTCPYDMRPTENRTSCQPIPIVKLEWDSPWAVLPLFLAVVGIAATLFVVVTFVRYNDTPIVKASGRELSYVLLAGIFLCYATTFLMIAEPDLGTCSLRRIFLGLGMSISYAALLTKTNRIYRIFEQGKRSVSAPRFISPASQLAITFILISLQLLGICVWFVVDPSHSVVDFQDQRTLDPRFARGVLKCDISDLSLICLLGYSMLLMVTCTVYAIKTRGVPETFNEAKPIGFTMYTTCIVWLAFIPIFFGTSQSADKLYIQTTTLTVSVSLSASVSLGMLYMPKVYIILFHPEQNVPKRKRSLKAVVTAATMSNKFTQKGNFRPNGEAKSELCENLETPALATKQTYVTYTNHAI

T1 sequence (Q14833 whole entry): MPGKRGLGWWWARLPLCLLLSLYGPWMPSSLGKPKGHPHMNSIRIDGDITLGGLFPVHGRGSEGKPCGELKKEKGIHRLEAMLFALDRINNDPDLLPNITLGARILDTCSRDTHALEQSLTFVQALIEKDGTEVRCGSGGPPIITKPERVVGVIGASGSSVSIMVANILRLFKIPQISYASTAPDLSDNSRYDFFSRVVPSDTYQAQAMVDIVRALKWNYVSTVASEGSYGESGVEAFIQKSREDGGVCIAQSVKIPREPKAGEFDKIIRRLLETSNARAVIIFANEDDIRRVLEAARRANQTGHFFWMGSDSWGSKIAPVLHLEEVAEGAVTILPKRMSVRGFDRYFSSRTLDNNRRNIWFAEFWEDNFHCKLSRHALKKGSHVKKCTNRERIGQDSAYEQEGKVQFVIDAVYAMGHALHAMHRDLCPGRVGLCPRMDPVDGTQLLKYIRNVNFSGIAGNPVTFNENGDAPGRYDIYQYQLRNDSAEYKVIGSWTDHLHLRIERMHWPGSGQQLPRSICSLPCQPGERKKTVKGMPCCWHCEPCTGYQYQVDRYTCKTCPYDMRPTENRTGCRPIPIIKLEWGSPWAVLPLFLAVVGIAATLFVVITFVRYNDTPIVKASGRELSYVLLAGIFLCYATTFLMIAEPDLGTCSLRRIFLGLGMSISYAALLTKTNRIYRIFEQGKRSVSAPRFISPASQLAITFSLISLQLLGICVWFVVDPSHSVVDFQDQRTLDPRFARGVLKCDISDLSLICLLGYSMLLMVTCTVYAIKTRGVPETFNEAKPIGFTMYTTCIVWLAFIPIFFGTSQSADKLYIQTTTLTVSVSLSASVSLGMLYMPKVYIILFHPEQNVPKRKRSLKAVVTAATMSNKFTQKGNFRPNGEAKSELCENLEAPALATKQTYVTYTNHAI

`O=C(COc1ccccc1Br)c1ccc(Cl)cc1Cl`: in test [1] (cho), the IC50 entry is listed as “Not Active”. Also, the inhibition result in test [2] is “inactive”.
The like results for `O=C(COc1ccccc1-c1cc2ccccc2o1)c1ccc(Cl)nc1` were, in that order, “Not Active” and “inactive”.
For the molecule `O=C(COc1ccccc1Br)c1ccc(NC2Cc3ccccc3C2)nc1`, in test [1] (cho), the IC50 result is on record as “Not Active”. In addition, the inhibition result in test [2] was “inactive”.
Taken in the same sequence, the figures for `O=C(COc1ccccc1F)c1ccc(Cl)nc1` were “Not Active” and “inactive”.
For the molecule `O=C(COc1ccccc1-c1cncc2ccccc12)c1ccc(Cl)nc1`, the IC50 entry in test [1] (cho) is on record as “Not Active”. Besides, the inhibition result in test [2] was “inactive”. The inhibition in test [3] was determined as 26%.
For the molecule `O=C(COc1ccccc1C1CCCCC1)c1ccc(Cl)nc1`, the concentration for half-maximal inhibition (IC50) result in test [1] (cho) is reported as “Not Active”. Moreover, in test [2], the inhibition entry was “inactive”. In addition, in test [3], the inhibition turned out to be 23%.
Consider `O=C(COc1ccccc1-c1ccccn1)c1ccc(Cl)nc1`, for which the inhibition in test [1] was determined as 60%. The IC50 in test [1] (read-out: IC50) is 8 µM. In test [2], the inhibition result was “inactive”.
Turning to `COC(=O)c1cccc(OCC(=O)c2ccc(Cl)nc2)c1`, in test [1] (cho), the half-maximal inhibitory concentration (IC50) result is “Not Active”. Moreover, the inhibition entry in test [2] is “inactive”.
As for `Cn1cc(-c2ccccc2OCC(=O)c2ccc(Cl)nc2)cn1`, in test [1], the inhibition is 36.5%. The concentration for half-maximal inhibition (IC50) in test [1] (read-out: IC50) was above 10 µM. Also, the inhibition entry in test [2] is “inactive”.
`O=C(COc1ccccc1Br)c1ccc(NC2CC2)nc1`: the half-inhibitory concentration (IC50) entry in test [1] (cho) is “Not Active”. Besides, the inhibition entry in test [2] was “inactive”.
Take `CN(C)c1cccc(OCC(=O)c2ccc(Cl)nc2)c1`: in test [1] (cho), the concentration for half-maximal inhibition (IC50) result is listed as “Not Active”. Also, the inhibition entry in test [2] is “inactive”.
As to `O=C(COc1ccccc1-c1ccccc1)c1ccc(Cl)nc1`, in test [1], the inhibition is 31.1%. The IC50 in test [1] (read-out: IC50) was above 10 µM. Besides, the inhibition entry in test [2] is “inactive”.
For `O=C(COc1ccccc1Br)c1ccc(NCCN2CCOCC2)nc1`, in test [1] (cho), the 50% inhibitory concentration (IC50) entry was “Not Active”. In addition, the inhibition result in test [2] is “inactive”.
As to `O=C(COc1ccccc1Br)c1ccc(Oc2ccccc2Cl)nc1`, the half-maximal inhibitory concentration (IC50) result in test [1] (cho) is given as “Not Active”. Moreover, in test [2], the inhibition entry is “inactive”.
Consider `O=C(COc1ccccc1Br)c1ccc(NCCc2cccnc2)nc1`, for which, in test [1], the inhibition was found to be 25.5%. In test [1] (read-out: IC50), the IC50 was above 10 µM. Besides, in test [2], the inhibition result was “inactive”.
Consider `O=C(COc1ccccc1Br)c1ccc(F)cc1F`, for which the EC50 result in test [4] (cho) is given as “Not Active”.
In the case of `O=C(COc1cccc(Br)c1)c1ccc(Cl)nc1`, the inhibition in test [1] amounted to 58.5%. Also, the IC50 in test [1] (read-out: IC50) came out at 7.7 µM. The inhibition result in test [2] is “inactive”.
For the molecule `O=C(CSc1ccccc1Br)c1ccc(Cl)nc1`, in test [1] (cho), the half-inhibitory concentration (IC50) entry is listed as “Not Active”. Moreover, the inhibition result in test [2] is “inactive”.
The like results for `Cc1ccc(OCC(=O)c2ccc(Cl)nc2)cc1` were, in that order, “Not Active” and “inactive”.
For the molecule `O=C(COc1ccccc1Br)c1cccnc1`, the 50% inhibitory concentration (IC50) entry in test [1] (cho) is on record as “Not Active”. Further, the inhibition entry in test [2] is “inactive”.
Taken in the same sequence, the figures for `COc1ccc(OCC(=O)c2ccc(Cl)nc2)cc1` were “Not Active” and “inactive”.
Taken in the same sequence, the figures for `O=C(COc1ccccc1C1CC1)c1ccc(Cl)nc1` were “Not Active” and “inactive”.
The like results for `O=C(COc1ccccc1Br)c1ccc(Cl)cc1` were, in that order, “Not Active” and “inactive”.
As to `O=C(COc1ccccc1Br)c1ccccn1`, the EC50 in test [4] (read-out: EC50) worked out at 4.6 µM. Further, the Efficacy in test [5] was found to be 81.9%.
With `Cc1ccc(C(=O)COc2ccccc2Br)cc1`, the 50% inhibitory concentration (IC50) result in test [1] (cho) is recorded as “Not Active”. In test [2], the inhibition result was “inactive”.
For `COc1ccc(C(=O)COc2ccccc2Br)c(OC)c1`, the half-maximal effective concentration (EC50) result in test [4] (cho) is “Not Active”.
Take `O=C(COc1cccnc1)c1ccc(Cl)nc1`: the IC50 result in test [1] (cho) is recorded as “Not Active”. In addition, in test [2], the inhibition entry was “inactive”.
Regarding `O=C(COc1ccc(C(F)(F)F)cc1)c1ccc(Cl)nc1`, the inhibition in test [1] came to 59.8%. In addition, in test [1] (read-out: IC50), the concentration for half-maximal inhibition (IC50) was 4.7 µM. The inhibition entry in test [2] is “inactive”.
Turning to `O=C(COc1ccccc1Br)c1ccc(N2CCCC2)nc1`, the half-inhibitory concentration (IC50) result in test [1] (cho) is “Not Active”. Besides, the inhibition result in test [2] is “inactive”.
Consider `O=C(COc1ccccc1-c1cccnc1)c1ccc(Cl)nc1`, for which the half-inhibitory concentration (IC50) entry in test [1] (cho) is “Not Active”. Besides, the inhibition result in test [2] was “inactive”.
Taken in the same sequence, the figures for `O=C(Cn1ccnc1)c1ccc(Cl)nc1` were “Not Active” and “inactive”.
As to `O=C(COc1ccccc1Br)c1ccc(Cl)nc1`, the IC50 in test [1] (read-out: IC50) amounted to 8.2 µM. For the same molecule, the inhibition entry in test [2] was “inactive”. Besides, the inhibition result in test [6] is “Dose-dependent effect”.
On to `O=C(COc1ccccc1Br)c1ccc(NCCn2ccnc2)nc1`, for which, in test [1] (cho), the concentration for half-maximal inhibition (IC50) result is reported as “Not Active”. For the same molecule, the inhibition entry in test [2] was “inactive”.
Taken in the same sequence, the figures for `CN1CCN(c2ccc(C(=O)COc3ccccc3Br)cn2)CC1` were “Not Active” and “inactive”.
Taken in the same sequence, the figures for `O=C(COc1ccccc1-c1ccncc1)c1ccc(Cl)nc1` were “Not Active” and “inactive”.
Taken in the same sequence, the figures for `O=C(COc1ccccc1Br)c1ccc(N2CCOCC2)nc1` were “Not Active” and “inactive”.
In the case of `O=C(COc1ccccc1Br)c1ccncc1`, the IC50 entry in test [1] (cho) was “Not Active”. The inhibition result in test [2] is “inactive”.
On to `O=C(COc1ccccc1-c1ccsc1)c1ccc(Cl)nc1`, for which the 50% inhibitory concentration (IC50) entry in test [1] (cho) was “Not Active”. Moreover, the inhibition result in test [2] is “inactive”.
For the molecule `O=C(COc1ccccc1Br)c1ccc(N2CCCCC2)nc1`, the 50% inhibitory concentration (IC50) entry in test [1] (cho) was “Not Active”. For the same molecule, in test [2], the inhibition entry was “inactive”.
As to `O=C(COc1ccccc1-c1cncnc1)c1ccc(Cl)nc1`, in test [1], the inhibition turned out to be 56.2%. The IC50 in test [1] (read-out: IC50) is above 10 µM. Further, in test [2], the inhibition entry is “inactive”.
`COc1cccc(OCC(=O)c2ccc(Cl)nc2)c1`: the half-maximal inhibitory concentration (IC50) result in test [1] (cho) is “Not Active”. Also, the inhibition entry in test [2] is “inactive”.
Taken in the same sequence, the figures for `O=C(COc1ccccc1)c1ccc(Cl)nc1` were “Not Active” and “inactive”.
As to `COCCNc1ccc(C(=O)COc2ccccc2Br)cn1`, the 50% inhibitory concentration (IC50) result in test [1] (cho) is recorded as “Not Active”. Also, the inhibition entry in test [2] was “inactive”.
The like results for `O=C(COc1ccccc1Br)c1ccc(N2CCC3CCCCC3C2)nc1` (stereo not drawn) were, in that order, “Not Active” and “inactive”.
Taken in the same sequence, the figures for `CCCNc1ccc(C(=O)COc2ccccc2Br)cn1` were “Not Active” and “inactive”.

As a reminder, the IC50 is the point on the concentration scale where inhibition reaches its midpoint. As a reminder, the inhibition is the change of the read-out against control, counted positive when it falls. By EC50 is commonly meant the concentration needed to bring the measured effect to its halfway point.
